Test results: the array DNA melting data of Ke et al. (doi:10.1101/2024.01.08.574731)

Assays:
[1] = melting temperature; fluorescence melt of hairpins on a sequencing array, two-state fit, raised by 9.35 °C to match UV melts; conditions: sodium 0.088 M
In short: (§1)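 Folding enthalpy and melting temperature were estimated with bootstrapped two-state fits and combined across four replicates by inverse-variance weighting, with fitted temperatures raised by 9.35 °C to match UV melts. The data were Cy3 fluorescence of library hairpins, with annealed Cy3 and quencher oligos, on a sequenced MiSeq flow cell in 50 mM Na-HEPES pH 8.0, 25 mM NaCl, imaged in 2.5 °C steps up to 60 °C and normalised to pre-quench Cy3 and control constructs.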

[2] = folding enthalpy; higher = less favourable; fluorescence melt of hairpins on a sequencing array, two-state fit; conditions: sodium 0.088 M
In short: as §1

## GATCGGGTGCCCGATC ((((((....))))))
[1]
  Tm: 60.1 °C
[2]
  folding enthalpy: -36.7 kcal/mol

## GATCGGTAACCCGATC ((((((....))))))
[1]
  Tm: 54.3 °C
[2]
  folding enthalpy: -32.7 kcal/mol

## GATCGGTAACCGATC ((((((...))))))
[1]
  Tm: 56.1 °C
[2]
  folding enthalpy: -35.5 kcal/mol

## GATCGGTAGCCGATC ((((((...))))))
[1]
  Tm: 55.4 °C
[2]
  folding enthalpy: -42.2 kcal/mol

## GATCGGTAGGCCGATC ((((((....))))))
[1]
  Tm: 57.9 °C
[2]
  folding enthalpy: -40.5 kcal/mol

## GATCGGTAGTCCGATC ((((((....))))))
[1]
  Tm: 55.6 °C
[2]
  folding enthalpy: -44.4 kcal/mol

## GATCGGTATCCGATC ((((((...))))))
[1]
  Tm: 57.4 °C
[2]
  folding enthalpy: -40.8 kcal/mol

## GATCGGTCGACCGATC ((((((....))))))
[1]
  Tm: 61.4 °C
[2]
  folding enthalpy: -49.7 kcal/mol

## GATCGGTGACCCGATC ((((((....))))))
[1]
  Tm: 55.8 °C
[2]
  folding enthalpy: -36.5 kcal/mol

## GATCGGTGACCGATC ((((((...))))))
[1]
  Tm: 55.5 °C
[2]
  folding enthalpy: -38.7 kcal/mol

## GATCGGTGCCCCGATC ((((((....))))))
[1]
  Tm: 57 °C
[2]
  folding enthalpy: -29.1 kcal/mol

## GATCGGTGTCCGATC ((((((...))))))
[1]
  Tm: 58.3 °C
[2]
  folding enthalpy: -32 kcal/mol

## GATCGGTGTTCCGATC ((((((....))))))
[1]
  Tm: 58.6 °C
[2]
  folding enthalpy: -41.3 kcal/mol

## GATCGGTTCCCCGATC ((((((....))))))
[1]
  Tm: 56.8 °C
[2]
  folding enthalpy: -40 kcal/mol

## GATCGGTTTTCCGATC ((((((....))))))
[1]
  Tm: 60.1 °C
[2]
  folding enthalpy: -45.1 kcal/mol

## GATCGTAAAACGATC ((((((...))))))
[1]
  Tm: 54.4 °C
[2]
  folding enthalpy: -36.7 kcal/mol

## GATCGTAAGTACGATC ((((((....))))))
[1]
  Tm: 53.3 °C
[2]
  folding enthalpy: -32.9 kcal/mol

## GATCGTACCACGATC ((((((...))))))
[1]
  Tm: 57.3 °C
[2]
  folding enthalpy: -33.7 kcal/mol

## GATCGTACCGACGATC ((((((....))))))
[1]
  Tm: 53.4 °C
[2]
  folding enthalpy: -53.3 kcal/mol

## GATCGTACGACGATC ((((((...))))))
[1]
  Tm: 54.5 °C
[2]
  folding enthalpy: -37.2 kcal/mol

## GATCGTACGTACGATC ((((((....))))))
[1]
  Tm: 57.9 °C
[2]
  folding enthalpy: -36 kcal/mol

## GATCGTACTCACGATC ((((((....))))))
[1]
  Tm: 53.9 °C
[2]
  folding enthalpy: -44.5 kcal/mol

## GATCGTACTTACGATC ((((((....))))))
[1]
  Tm: 55.3 °C
[2]
  folding enthalpy: -39.8 kcal/mol

## GATCGTAGAACGATC ((((((...))))))
[1]
  Tm: 55.2 °C
[2]
  folding enthalpy: -36.6 kcal/mol

## GATCGTAGCGACGATC ((((((....))))))
[1]
  Tm: 54.9 °C
[2]
  folding enthalpy: -38.9 kcal/mol

## GATCGTAGCTACGATC ((((((....))))))
[1]
  Tm: 59 °C
[2]
  folding enthalpy: -43.2 kcal/mol

## GATCGTAGGTACGATC ((((((....))))))
[1]
  Tm: 55.8 °C
[2]
  folding enthalpy: -38.9 kcal/mol

## GATCGTAGTGACGATC ((((((....))))))
[1]
  Tm: 56.6 °C
[2]
  folding enthalpy: -33.7 kcal/mol

## GATCGTAGTTACGATC ((((((....))))))
[1]
  Tm: 56.8 °C
[2]
  folding enthalpy: -30.9 kcal/mol

## GATCGTATCCACGATC ((((((....))))))
[1]
  Tm: 56.9 °C
[2]
  folding enthalpy: -35.3 kcal/mol

## GATCGTCAGTACGATC ((((((....))))))
[1]
  Tm: 53.7 °C
[2]
  folding enthalpy: -42.8 kcal/mol

## GATCGTCCAACGATC ((((((...))))))
[1]
  Tm: 55.6 °C
[2]
  folding enthalpy: -39.4 kcal/mol

## GATCGTCCCACGATC ((((((...))))))
[1]
  Tm: 57.6 °C
[2]
  folding enthalpy: -38.5 kcal/mol

## GATCGTCCCTACGATC ((((((....))))))
[1]
  Tm: 55 °C
[2]
  folding enthalpy: -43.9 kcal/mol

## GATCGTCGCACGATC ((((((...))))))
[1]
  Tm: 58.2 °C
[2]
  folding enthalpy: -37.9 kcal/mol

## GATCGTCGCGACGATC ((((((....))))))
[1]
  Tm: 67.6 °C
[2]
  folding enthalpy: -37.5 kcal/mol

## GATCGTCGTTACGATC ((((((....))))))
[1]
  Tm: 55.6 °C
[2]
  folding enthalpy: -36 kcal/mol

## GATCGTCTCTACGATC ((((((....))))))
[1]
  Tm: 54.5 °C
[2]
  folding enthalpy: -38.4 kcal/mol

## GATCGTGAAACGATC ((((((...))))))
[1]
  Tm: 66.8 °C
[2]
  folding enthalpy: -36.8 kcal/mol

## GATCGTGAACACGATC ((((((....))))))
[1]
  Tm: 63.6 °C
[2]
  folding enthalpy: -34.5 kcal/mol

## GATCGTGACGACGATC ((((((....))))))
[1]
  Tm: 56.8 °C
[2]
  folding enthalpy: -39.2 kcal/mol

## GATCGTGATGACGATC ((((((....))))))
[1]
  Tm: 54.4 °C
[2]
  folding enthalpy: -37.8 kcal/mol

## GATCGTGCCGACGATC ((((((....))))))
[1]
  Tm: 56.4 °C
[2]
  folding enthalpy: -49.2 kcal/mol

## GATCGTGCGAACGATC ((((((....))))))
[1]
  Tm: 64.1 °C
[2]
  folding enthalpy: -32.9 kcal/mol

## GATCGTGCGTACGATC ((((((....))))))
[1]
  Tm: 55 °C
[2]
  folding enthalpy: -39.5 kcal/mol

## GATCGTGCTTACGATC ((((((....))))))
[1]
  Tm: 56.4 °C
[2]
  folding enthalpy: -38.4 kcal/mol

## GATCGTGGAAACATGATC ((((.((....)).))))
[1]
  Tm: 47.5 °C
[2]
  folding enthalpy: -43.8 kcal/mol

## GATCGTGTAGACGATC ((((((....))))))
[1]
  Tm: 59.6 °C
[2]
  folding enthalpy: -39.8 kcal/mol

## GATCGTGTGTACGATC ((((((....))))))
[1]
  Tm: 54.7 °C
[2]
  folding enthalpy: -40.9 kcal/mol

## GATCGTTAAGACGATC ((((((....))))))
[1]
  Tm: 55.4 °C
[2]
  folding enthalpy: -43.2 kcal/mol

## GATCGTTACTACGATC ((((((....))))))
[1]
  Tm: 55.1 °C
[2]
  folding enthalpy: -42.8 kcal/mol

## GATCGTTCGGACGATC ((((((....))))))
[1]
  Tm: 56.9 °C
[2]
  folding enthalpy: -37.8 kcal/mol

## GATCGTTCGTACGATC ((((((....))))))
[1]
  Tm: 55.5 °C
[2]
  folding enthalpy: -44.1 kcal/mol

## GATCGTTCTACGATC ((((((...))))))
[1]
  Tm: 59.6 °C
[2]
  folding enthalpy: -35.3 kcal/mol

## GATCGTTGAACGATC ((((((...))))))
[1]
  Tm: 53.6 °C
[2]
  folding enthalpy: -32.2 kcal/mol

## GATCGTTGCAACGATC ((((((....))))))
[1]
  Tm: 59.2 °C
[2]
  folding enthalpy: -59.5 kcal/mol

## GATCGTTGCCACGATC ((((((....))))))
[1]
  Tm: 54.5 °C
[2]
  folding enthalpy: -39.9 kcal/mol

## GATCGTTGGGACGATC ((((((....))))))
[1]
  Tm: 59 °C
[2]
  folding enthalpy: -36.7 kcal/mol

## GATCGTTGTACGATC ((((((...))))))
[1]
  Tm: 61.1 °C
[2]
  folding enthalpy: -38.8 kcal/mol

## GATCGTTTAGACGATC ((((((....))))))
[1]
  Tm: 55.6 °C
[2]
  folding enthalpy: -38.2 kcal/mol

## GATCGTTTGACGATC ((((((...))))))
[1]
  Tm: 55.5 °C
[2]
  folding enthalpy: -24.6 kcal/mol

## GATCGTTTGGACGATC ((((((....))))))
[1]
  Tm: 56.3 °C
[2]
  folding enthalpy: -44.5 kcal/mol

## GATCGTTTTAACGATC ((((((....))))))
[1]
  Tm: 60.8 °C
[2]
  folding enthalpy: -42.2 kcal/mol

## GATCTAAAATTAGATC ((((((....))))))
[1]
  Tm: 35.7 °C
[2]
  folding enthalpy: -29.9 kcal/mol

## GATCTAAAGCTAGATC ((((((....))))))
[1]
  Tm: 35.4 °C
[2]
  folding enthalpy: -18.3 kcal/mol

## GATCTAAATATAGATC ((((((....))))))
[1]
  Tm: 35.7 °C
[2]
  folding enthalpy: -25.9 kcal/mol

## GATCTAAATTTAGATC ((((((....))))))
[1]
  Tm: 44.3 °C
[2]
  folding enthalpy: -32.3 kcal/mol

## GATCTAACGGTAGATC ((((((....))))))
[1]
  Tm: 40.5 °C
[2]
  folding enthalpy: -38.4 kcal/mol

## GATCTAACTATAGATC ((((((....))))))
[1]
  Tm: 37.5 °C
[2]
  folding enthalpy: -29.3 kcal/mol

## GATCTAACTTAGATC ((((((...))))))
[1]
  Tm: 37.3 °C
[2]
  folding enthalpy: -29.3 kcal/mol

## GATCTAAGAGTAGATC ((((((....))))))
[1]
  Tm: 37.1 °C
[2]
  folding enthalpy: -14.9 kcal/mol

## GATCTAAGGGTAGATC ((((((....))))))
[1]
  Tm: 35.3 °C
[2]
  folding enthalpy: -25.1 kcal/mol
